Compound activity as filed in PubChem.
This is a sample that favours compounds with a hit; in the whole collection about 2.4% have one here.
ERAP1 inh = blocks human ERAP1 aminopeptidase activity. recombinant ERAP1, Leu-AMC fluorescence, 60 min. AID 652197. hit rate 0.15% among 340,000. Q9NZ08. inhibition, % at 10.7 µM;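 active means mean replicate inhibition of at least 30%, or all replicates individually reaching that 30% level; inactive means mean below 30% and not every replicate reaching it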
Target sequence (Q9NZ08 whole entry, looked up): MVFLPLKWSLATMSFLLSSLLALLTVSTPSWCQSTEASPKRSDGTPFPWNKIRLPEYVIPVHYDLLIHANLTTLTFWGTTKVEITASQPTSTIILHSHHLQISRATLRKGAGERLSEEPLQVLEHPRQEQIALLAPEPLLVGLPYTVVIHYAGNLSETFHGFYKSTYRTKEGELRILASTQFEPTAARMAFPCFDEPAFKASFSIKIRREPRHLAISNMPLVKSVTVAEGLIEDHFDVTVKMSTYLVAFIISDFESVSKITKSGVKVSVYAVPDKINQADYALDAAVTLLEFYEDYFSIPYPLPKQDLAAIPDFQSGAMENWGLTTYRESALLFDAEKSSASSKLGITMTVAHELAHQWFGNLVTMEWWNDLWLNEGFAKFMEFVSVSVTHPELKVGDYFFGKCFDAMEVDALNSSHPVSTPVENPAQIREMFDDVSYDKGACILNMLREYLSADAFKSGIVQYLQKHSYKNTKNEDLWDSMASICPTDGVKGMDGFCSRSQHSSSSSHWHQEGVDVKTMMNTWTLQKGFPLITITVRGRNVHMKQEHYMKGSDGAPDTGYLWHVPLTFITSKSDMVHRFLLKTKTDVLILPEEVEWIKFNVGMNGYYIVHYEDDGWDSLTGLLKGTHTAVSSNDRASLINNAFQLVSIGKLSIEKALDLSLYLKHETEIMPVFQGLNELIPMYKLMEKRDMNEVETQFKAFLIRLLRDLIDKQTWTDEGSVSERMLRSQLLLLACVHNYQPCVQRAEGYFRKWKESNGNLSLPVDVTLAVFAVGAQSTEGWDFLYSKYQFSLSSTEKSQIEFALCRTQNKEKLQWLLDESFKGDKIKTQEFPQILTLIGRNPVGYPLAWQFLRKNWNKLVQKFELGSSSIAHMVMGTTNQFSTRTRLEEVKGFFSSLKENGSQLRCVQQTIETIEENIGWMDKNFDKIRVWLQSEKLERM
PGC1a acetyl inh = lowers PGC1a acetylation signal in U2OS cells; inhibition, % at 15.6 µM; AlphaScreen anti-acetyl-lysine; with virally co-expressed GCN5 acetyltransferase; hit rate 0.17% among 350,000;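 active means every replicate shows inhibition of at least 40%; inconclusive means mean inhibition at least 40% but some replicate below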
rRNA inh HTS = inhibitors of bacterial rRNA selective over humanized ribosomes. hit rate 1.6% among 350,000. E. coli WT GFP vs humanized-ribosome RFP mutants, fluorescence, 24 h; active compounds read low; DMSO median 0, no signal -100. GFP signal change (wild-type ribosome), % (test concentration not listed);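 active means significant combined selectivity score with lowered wild-type GFP, culture density cut under 30%, mutant RFP and density less affected; inactive means any of these conditions unmet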
ARNT-TACC3 inh = disruptors of human ARNT/TACC3 interaction. Q9Y6A5. AlphaScreen His-ARNT PAS-B/GST-TACC3 binding, luminescence; TACC3 fragment carries E629A point mutation. inhibition, % at 9.99 µM. hit rate 0.66% among 390,000. AID 623870;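 active means mean inhibition of replicates at least 50% and at least half of replicates each reaching 50%; inconclusive means half or more replicates reach 50% but mean below 50%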
Casp6 inh = inhibitors of human caspase-6 | purified caspase-6, Z-VEID-R110 cleavage fluorescence | P55212 | hit rate 0.53% among 350,000 | inhibition, % at 12.5 µM;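 active means mean inhibition across replicates at least about 35%, with every replicate also reaching that limit, limit read from the data; inconclusive means only one of the two criteria met; inactive means neither criterion met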
S100A4 inh HTS = blocks human S100A4 binding to myosin IIA peptide; P26447; hit rate 0.14% among 360,000; AID 652163; inhibition, % at 10.7 µM; S100A4/TAMRA-MyoIIA peptide fluorescence polarization;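 active means mean inhibition of at least 70% across replicates, with every replicate also reaching that level; inconclusive means mean inhibition reaches 70% but some replicates fall short; inactive means mean inhibition below 70%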
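Test system: S100A4 monomer protein. Medium: HEPES buffer with Ca2+, pH 7.2. Reagent: fluorescent myosin IIA peptide, 5 nM. Compound dosing: single-point compound testing. Timing: 5 min between mix addition and reading. Benchmarks: DMSO neutral and TFP positive wells.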
AID977621 = growth inhibition of wild-type GFP E. coli, dose response, H69 mutant RFP, cherry-pick | 1,900 tested, under 10 active | activity change, negative = inhibition at 50 µM | shares compounds with rRNA inh HTS | E. coli wild-type GFP strain growth, fluorescence, 24 h;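 active means Wild-type ribosome reporter drop at least double the humanized mutant ribosome reporter drop, growth loss under a set limit; inconclusive means no clear call, values can overlap the other calls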;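 further: wild-type GFP and H69 mutant RFP strains grown together 50/50 in each well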
AID977628 = growth of wild-type and h24-humanized E. coli strains – h24 mutant RFP vs wild-type GFP, cherry-pick, dose response. shares compounds with rRNA inh HTS. E. coli WT GFP strain growth, fluorescence, 24 h. activity change, negative = inhibition at 50 µM. 1,900 tested, under 10 active. AID 977628;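 active means compound lowering the normal-ribosome reporter at least twice as much as the humanized-ribosome reporter, growth loss under a set limit; inconclusive means no clear call, values can overlap the other calls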;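 further: wild-type GFP and h24 humanized RFP strains co-cultured 1 to 1 per well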
Of the large screens only hits and unclear results are named; the others gave an inactive call (follow-up assays come after a bar, where shown).

CO[C@H]1CN(C)C(=O)c2ccc(NC(=O)c3ccccc3F)cc2OC[C@@H](C)NC[C@H]1C	none
COc1ccc(-c2csc(NC(=S)NC(=O)/C=C/c3ccco3)n2)cc1OC	none
C[C@@H]1CCCCO[C@H](CN(C)Cc2ccccc2)[C@@H](C)CN([C@@H](C)CO)C(=O)c2cc(NS(=O)(=O)c3ccc(Cl)cc3)ccc2O1	none
Cc1ccc(-n2nnnc2CNC(=O)c2ccc([N+](=O)[O-])o2)cc1C	rRNA inh HTS -20 (no result: PGC1a acetyl inh) | AID977621 inconclusive | AID977628 inactive
Cc1cc(NC(=O)CCN2C(=O)C3C4C=CC(C4)C3C2=O)ccc1Br (stereo not drawn)	rRNA inh HTS -21 | AID977621 inactive | AID977628 inactive
CCN(CC)CCCN(C(=O)c1ccco1)c1nc(-c2ccc(C)cc2)cs1	rRNA inh HTS -34 | AID977621 inconclusive | AID977628 inconclusive
COc1cccc(C(=O)NC(C)c2ccc(Br)cc2)c1 (stereo not drawn)	rRNA inh HTS -27.2 (no result: PGC1a acetyl inh) | AID977621 inactive | AID977628 inactive
Cc1cc(C)c(OCCN(C)Cc2ccccc2)c(Br)c1	rRNA inh HTS -23 (no result: PGC1a acetyl inh) | AID977621 inactive | AID977628 inactive
COc1ccc2sc(N3C(=O)CC(Cc4cccc(C)c4)C3=O)nc2c1 (stereo not drawn)	rRNA inh HTS -33.0 | AID977628 inconclusive
COc1ccc(NC(=O)Nc2ccc3c(c2)C(=O)N([C@@H](C)CO)C[C@@H](C)[C@H](CN(C)Cc2ccc(C(F)(F)F)cc2)OCCCC[C@@H](C)O3)cc1	none
CCCNC(=O)N1[C@H](CO)[C@@H](c2ccccc2)C12CN(C(=O)C1CCCCC1)C2	none (no result: ARNT-TACC3 inh)
COc1ccc(CN2C(=O)COc3ccccc32)cc1	none
CCCC#C/C(CCC)=C1\c2ccccc2C(=O)N1c1ccccc1	rRNA inh HTS -16 (no result: PGC1a acetyl inh, ARNT-TACC3 inh) | AID977621 inactive | AID977628 inconclusive
C=CCN(c1ccccc1)S(=O)(=O)c1ccc(Cl)c(C(=O)OCC(=O)NCCCN2CCCC2=O)c1	rRNA inh HTS -23 | AID977621 inactive
CC(C)NC(=O)Nc1ccc2c(c1)C(=O)N([C@H](C)CO)C[C@@H](C)[C@@H](CN(C)Cc1ccc(C(F)(F)F)cc1)O2	none
COc1ccccc1N1CCN(/N=C\c2ccccc2)CC1	none
Cc1cccc(NS(=O)(=O)c2cc3c(cc2C)NC(=O)CO3)c1	rRNA inh HTS -18 (no result: PGC1a acetyl inh) | AID977621 inactive | AID977628 inactive
C[C@@H]1CCCCO[C@@H](CN(C)Cc2ccc3c(c2)OCO3)[C@@H](C)CN([C@@H](C)CO)C(=O)c2cc(NC(=O)NC3CCCCC3)ccc2O1	none
O=C(O)C1CC(=O)N(Cc2cccs2)C1 (stereo not drawn)	none
COCC(C)NC(=O)c1nn(Cc2ccccc2)c(=O)c2ccccc12 (stereo not drawn)	rRNA inh HTS -13 (no result: PGC1a acetyl inh) | AID977621 inactive | AID977628 inactive
Cc1cccc(OCCC(=O)NNC(=O)Cn2nc(C)cc2C)c1	none (no result: PGC1a acetyl inh)
CCc1cc(C(=O)N2CCCC(C(=O)c3cccc4ccccc34)C2)n(C)n1 (stereo not drawn)	rRNA inh HTS -26.0 (no result: PGC1a acetyl inh) | AID977621 inactive
COCC(=O)N(C)C[C@H]1Oc2cc(-c3ccncc3)ccc2S(=O)(=O)N([C@@H](C)CO)C[C@@H]1C	none
CCCCc1ccc(S(=O)(=O)Nc2ccc(C)c(NS(C)(=O)=O)c2)cc1	rRNA inh HTS -35 | AID977621 inactive
COc1cccc(NC(=O)c2ccc(-c3ccc([N+](=O)[O-])cc3)o2)c1	rRNA inh HTS -28.2 (no result: PGC1a acetyl inh) | AID977621 inactive
C[C@@H]1CN([C@@H](C)CO)C(=O)Cc2cc(NC(=O)Nc3ccc(C(F)(F)F)cc3)ccc2O[C@@H]1CN(C)S(=O)(=O)c1cn(C)cn1	none (no result: ARNT-TACC3 inh)
COc1cccc(SCC(=O)N2CCN(c3ccccc3)CC2)c1	rRNA inh HTS -23 | AID977621 inactive | AID977628 inconclusive
Cn1c(=O)c([N+](=O)[O-])c(NCCc2ccccc2)c2ccccc21	none (no result: ERAP1 inh, rRNA inh HTS, ARNT-TACC3 inh, Casp6 inh, S100A4 inh HTS)
C(=N\Nc1nc(-c2ccccc2)cs1)/c1ccco1	none (no result: ERAP1 inh, rRNA inh HTS, Casp6 inh, S100A4 inh HTS)
COc1ccc(N(CC(=O)Nc2ccccc2C)S(=O)(=O)c2c(C)[nH]c(=O)[nH]c2=O)cc1	none
COC(=O)c1sc(-c2ccc(C(C)(C)C)cc2)cc1NC(=O)c1ccccc1C(=O)O	rRNA inh HTS -16.8 | AID977621 inactive
Cc1noc(C)c1NC(=O)Nc1ccc2c(c1)C(=O)N([C@H](C)CO)C[C@H](C)[C@@H](CN(C)Cc1ccccc1)OCCCC[C@@H](C)O2	none
CCS(=O)(=O)N1CCN(c2ccnc3cc(Cl)ccc23)CC1	rRNA inh HTS -21.2 | AID977621 inactive
CC(OC(=O)CCc1c[nH]c2ccccc12)C(=O)c1ccccc1 (stereo not drawn)	rRNA inh HTS -24.8 | AID977628 inconclusive
CO[C@@H]1CN(C)C(=O)c2cc(NC(=O)C3CCC3)ccc2OC[C@H](C)N(C)C[C@H]1C	none (no result: ERAP1 inh, Casp6 inh)
COc1cccc(-c2ccc3c(c2)O[C@H](CN(C)C)[C@H](C)CN([C@H](C)CO)S3(=O)=O)c1	none
CC1CCN(C(=O)COC(=O)c2ccccc2NC(=O)c2ccco2)CC1	rRNA inh HTS -32 (no result: PGC1a acetyl inh) | AID977621 inactive | AID977628 inactive
COC(=O)C1CCN(C(=O)c2ccc(OC)c(S(=O)(=O)N3CCCc4ccccc43)c2)CC1	rRNA inh HTS -13.5 | AID977621 inactive | AID977628 inconclusive
COc1ccc(Oc2ccc(C(F)(F)F)cc2NC(=O)CC(CC(=O)O)c2ccccc2)cc1 (stereo not drawn)	rRNA inh HTS -36 | AID977621 inactive
CCOC(=O)c1sc(N(Cc2ccccc2)C(=O)CCl)nc1C	none
CC(=O)Nc1ccc(-c2ccnc3c2CC(C)(C(=O)Nc2ccc4c(c2)OCO4)O3)cc1 (stereo not drawn)	rRNA inh HTS -23.1 (no result: ARNT-TACC3 inh) | AID977621 inactive
CN(C(=O)c1ccc(F)cc1)c1ccc(OCC(=O)Nc2ccccc2C(=O)O)cc1	rRNA inh HTS -14 | AID977621 inactive | AID977628 inconclusive
O=C(NC1CCCCC1)C(c1cccc2ccccc12)n1c(=O)c(-c2ccco2)nc2ccccc21 (stereo not drawn)	rRNA inh HTS -23.2 (no result: ERAP1 inh, PGC1a acetyl inh, ARNT-TACC3 inh) | AID977621 inactive | AID977628 inactive
Cc1sc(C(=O)Nc2ccc3ccccc3c2)cc1CC(=O)O	rRNA inh HTS -31.2 | AID977628 inactive
OCC1OC(n2ccc3c(NO)ncnc32)C(O)C1O (stereo not drawn)	none (no result: PGC1a acetyl inh)
